INS promoter act: activators of insulin promoter-driven GFP, primary screen, imaging, TRM-6 cells (human fetal islet line), eGFP reporter, cell count | plate-scaled: unstimulated 0, stimulated control 100 | activation, % at 2 µM | 0.81% of 130,000 active;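 active means activation at 2 µM above a set limit, confirmed on inspection of the cell images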;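 further: share of cells whose green reporter signal exceeds an intensity cutoff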
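Assay system: TRM-6 insulin promoter–eGFP reporter cells / Input: 1,000 cells per well / Medium: Low-glucose (5.5 mM) medium with tamoxifen / Also added: tamoxifen inducer, 0.75 µM, in seeding medium / Timing: overnight tamoxifen, then two-day compound incubation at 37 °C / Signal: automated fluorescence imaging of paraformaldehyde-fixed, Hoechst-counterstained cells, green channel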
Of the large screens only hits and unclear results are named; the others gave an inactive call. Many of the other results were omitted from the sample, so hits are more common in it than they were.

COc1ccc(NC(=O)c2sc3nc(Cc4ccccc4)cc(C(F)(F)F)c3c2N)cc1OC	none
CCN(C(=O)Cn1c(=O)n(-c2cc(OC)c(OC)c(OC)c2)c(=O)c2ccccc21)c1cccc(C)c1	none
COc1ccccc1N(C(=O)c1ccncc1)c1nc(-c2ccc([N+](=O)[O-])cc2)cs1	none
Cc1ccc(Sc2ncccc2COC(=O)Nc2c(C)cccc2C)cc1	none
CCCCNC(=O)/C(=C/c1ccccc1)NC(C)=O	none
COc1ccc2cc(Br)ccc2c1CC(=O)NC(C)(C)C	none
CC(OC(=O)c1cc2sccc2n1C)C(=O)NCCc1ccccc1 (stereo not given)	none
Cc1ccc(SCC(=O)NC(=O)NCc2ccccc2)c(C)c1	none
COC(=O)c1cc(COc2ccc3c(c2)oc(=O)c2ccccc23)c(C)o1	none
COc1ccc(CCn2nnnc2C(CC(C)C)N2CCN(c3ncccn3)CC2)cc1OC (stereo not given)	none
COc1ccc(C(=O)CCNc2ccc3c(c2)OCCO3)cc1	INS promoter act 356.3
Cc1ccc(Nc2ncnc3ccccc23)cc1	INS promoter act 421
CCOC(=O)c1sc(=S)n(-c2ccccc2)c1N(C(C)=O)C(C)=O	none
C=CCNCCCCOc1ccc(C)cc1[N+](=O)[O-]	none
C=CCC(CC=C)(NC(=O)c1ccccc1C)c1ccccc1	none
CC(C(=O)Nc1cccc(Br)c1)c1ccc([N+](=O)[O-])cc1 (stereo not given)	none
COc1ccccc1CNC(=S)Nc1ccc2nc(N3CCN(C)CC3)cc(C)c2c1	none
CCCNC(=O)c1cnc(Sc2ncc(C(F)(F)F)cc2Cl)n1C	none
COc1ccc2c(C)cc(SCC#N)nc2c1	INS promoter act 167
CCc1cccc(NC(=O)CCSCCC(=O)Nc2cccc(CC)c2)c1	INS promoter act 89.7
Cc1ccccc1NC(=O)OCc1cccnc1Sc1ccc(Cl)cc1	none
CCCCn1c(/N=C/c2ccc3c(c2)OCO3)nc2ccccc21	INS promoter act 80.7
CCCOc1ccc(NC(=O)CC2C(=O)N(Cc3ccccc3)C(=S)N2Cc2cccs2)cc1 (stereo not given)	none
CC(C)CCNC(=O)CN(Cc1ccc2c(c1)OCO2)C(=O)Cn1nnc(-c2cccs2)n1	none
Cc1ccc(CNc2ccc3c(c2)OCO3)cc1	INS promoter act 440.5
Cc1ccc(-c2nnc3c(C(F)(F)F)nc4ccccc4n23)cc1	none
N#Cc1c(NC(=S)NC(=O)c2ccccc2)sc2c1CCN(CCc1ccccc1)C2	INS promoter act 270
COc1ccc(N2CCN(C(=O)CN(c3ccccc3)S(=O)(=O)c3ccc(OC)cc3)CC2)cc1	INS promoter act 80
CCN1CCCC1CNCc1ccccc1OCc1ccc(F)cc1 (stereo not given)	INS promoter act 97
CCOC(=O)C(C)Sc1nc2ccccc2c(=O)n1CC (stereo not given)	INS promoter act 426
CN(C)S(=O)(=O)c1cccc(NC(=O)Cc2ccc(Cl)cc2)c1	none
COCCN(Cc1cc2cc(C)ccc2nc1Cl)C(=O)Nc1ccccc1OC	none
CC(C)(C)N(NC(=O)OCc1ccccc1)C(=O)c1ccccc1Cl	none
CCc1ccc2c(c1)/C(=N/OC)C(=O)N2	none
CCOCCCNC(=O)CN(Cc1ccc(Cl)cc1)S(C)(=O)=O	none
Cc1nnc(NC(=O)c2oc3c(ccc4ccccc43)c2C)s1	none
COc1ccc(C(=O)N2CCc3ccccc32)cc1	none
CCS(=O)(=O)c1ccc2oc(SCC(=O)NC3CCCC(C)C3C)nc2c1 (stereo not given)	INS promoter act 93
Cc1ccc(CC2S/C(=N/c3ccccn3)NC2=O)cc1 (stereo not given)	none
Fc1ccc(-c2nc3nc4ccccc4nc3n2Cc2ccco2)cc1	none
Cc1ccc(S(=O)(=O)Nc2ccc(N3CCOCC3)cc2)cc1	INS promoter act 81.2
CCOC(=O)N1CCC(=NNc2ccnc3cc(Cl)ccc23)CC1	INS promoter act 558
CC(NC(=O)CN1CCc2ccccc21)c1ccccc1 (stereo not given)	none
CCC(=O)NCCc1nc2cc(NC(=O)c3ccc(OC)cc3)ccc2n1C	none
Cc1csc(NC(=O)c2cccc(S(=O)(=O)N3CCCCC3)c2)n1	none
Cc1cc(C(=O)COC(=O)c2ccc[nH]c2=O)c(C)n1-c1ccc(F)cc1	none
CC(OC(=O)c1ccccc1NCc1ccco1)C(=O)Nc1ncc(Cl)cc1Cl (stereo not given)	none
O=C(CN1C(=O)NC2(CCCCCC2)C1=O)Nc1ccc2c(c1)CCC2	none
O=C(NCc1ccncc1)c1cc(C(=O)C2CC2)c[nH]1	none
N#Cc1cc(-c2ccccc2)c[nH]c1=O	none
O=C(c1ccc(F)cc1)N1CCCCC(S(=O)(=O)c2ccccc2)C1=O (stereo not given)	none
CCN1C(=O)CC2(C[N+]3(C)CCC2CC3)C1=O (stereo not given)	none
COc1ccc(Nc2nc(NC(C)(C)C)nc(N3CCOCC3)n2)c(OC)c1	none
